Assay: phase I trial: safety and tolerability
Assay type: in vivo, human
Procedure, shortened: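 Fifteen patients were dosed orally twice daily (three per cohort, 100–800 mg). AEs, DLTs, physical exams, vital signs, ECGs and laboratory chemistry, hematology and coagulation were recorded from first dose to end of treatment. AEs were graded by the investigator using NCI CTCAE v4.03. DLTs were assessed in cycle 1 (days 1–28): grade ≥3 or immune-related non-hematologic events, and grade ≥4 hematologic events.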

[1] = 800 mg two times per day, one patient

NS(=O)(=O)[C@H]1CC[C@](F)(CC[C@H]2c3ccccc3-c3cncn32)CC1 [M4112]
2 (66.7) n (%): Dyspepsia (100 mg two times per day (n=3)) | Fatigue (100 mg two times per day (n=3)) | Vomiting (100 mg two times per day (n=3)) | Diarrhea (600 mg two times per day (n=3)) | Lipase increased (600 mg two times per day (n=3)) | Aspartate aminotransferase increased (800 mg two times per day (n=3))
20.5%: median probability of a DLT (Bayesian model estimate) (800 mg)
grade 3 allergic dermatitis: DLT during cycle 1 [1] | serious TEAE (one patient, 800 mg two times per day cohort, related to treatment)
0 (0.0) n (%): Abdominal distension (100 mg two times per day (n=3)) | Abdominal pain (100 mg two times per day (n=3)) | Alanine aminotransferase increased (100 mg two times per day (n=3)) | Amylase increased (100 mg two times per day (n=3)) | Anemia of malignant disease (100 mg two times per day (n=3)) | Aspartate aminotransferase increased (100 mg two times per day (n=3)) | Blood alkaline phosphatase increased (100 mg two times per day (n=3)) | Blood creatine phosphokinase increased (100 mg two times per day (n=3)) | Blood creatinine increased (100 mg two times per day (n=3)) | Dehydration (100 mg two times per day (n=3)) | Diarrhea (100 mg two times per day (n=3)) | Fever (100 mg two times per day (n=3)) | Gamma-glutamyl transferase increased (100 mg two times per day (n=3)) | Hypercalcemia (100 mg two times per day (n=3)) | Lipase increased (100 mg two times per day (n=3)) | Lymphocyte count decreased (100 mg two times per day (n=3)) | Platelet count decreased (100 mg two times per day (n=3)) | Tumor pain (100 mg two times per day (n=3)) | Abdominal distension (200 mg two times per day (n=3)) | Abdominal pain (200 mg two times per day (n=3)) | Alanine aminotransferase increased (200 mg two times per day (n=3)) | Amylase increased (200 mg two times per day (n=3)) | Anemia of malignant disease (200 mg two times per day (n=3)) | Aspartate aminotransferase increased (200 mg two times per day (n=3)) | Blood alkaline phosphatase increased (200 mg two times per day (n=3)) | Blood creatinine increased (200 mg two times per day (n=3)) | Decreased appetite (200 mg two times per day (n=3)) | Dyspepsia (200 mg two times per day (n=3)) | Dysphagia (200 mg two times per day (n=3)) | Fatigue (200 mg two times per day (n=3)) | Gamma-glutamyl transferase increased (200 mg two times per day (n=3)) | Maculopapular rash (200 mg two times per day (n=3)) | Palmar-plantar erythrodysesthesia syndrome (200 mg two times per day (n=3)) | Tumor pain (200 mg two times per day (n=3)) | Aspartate aminotransferase increased (400 mg two times per day (n=3)) | Blood alkaline phosphatase increased (400 mg two times per day (n=3)) | Dehydration (400 mg two times per day (n=3)) | Diarrhea (400 mg two times per day (n=3)) | Dyspepsia (400 mg two times per day (n=3)) | Fever (400 mg two times per day (n=3)) | Gamma-glutamyl transferase increased (400 mg two times per day (n=3)) | Lipase increased (400 mg two times per day (n=3)) | Lymphocyte count decreased (400 mg two times per day (n=3)) | Nausea (400 mg two times per day (n=3)) | Platelet count decreased (400 mg two times per day (n=3)) | Vomiting (400 mg two times per day (n=3)) | Alanine aminotransferase increased (600 mg two times per day (n=3)) | Aspartate aminotransferase increased (600 mg two times per day (n=3)) | Blood creatine phosphokinase increased (600 mg two times per day (n=3)) | Cough (600 mg two times per day (n=3)) | Decreased appetite (600 mg two times per day (n=3)) | Dyspepsia (600 mg two times per day (n=3)) | Dysphagia (600 mg two times per day (n=3)) | Fever (600 mg two times per day (n=3)) | Hypercalcemia (600 mg two times per day (n=3)) | Lymphocyte count decreased (600 mg two times per day (n=3)) | Maculopapular rash (600 mg two times per day (n=3)) | Palmar-plantar erythrodysesthesia syndrome (600 mg two times per day (n=3)) | Platelet count decreased (600 mg two times per day (n=3)) | Abdominal distension (800 mg two times per day (n=3)) | Abdominal pain (800 mg two times per day (n=3)) | Amylase increased (800 mg two times per day (n=3)) | Anemia of malignant disease (800 mg two times per day (n=3)) | Cough (800 mg two times per day (n=3)) | Dehydration (800 mg two times per day (n=3)) | Diarrhea (800 mg two times per day (n=3)) | Dyspepsia (800 mg two times per day (n=3)) | Dysphagia (800 mg two times per day (n=3)) | Hypercalcemia (800 mg two times per day (n=3)) | Lipase increased (800 mg two times per day (n=3)) | Maculopapular rash (800 mg two times per day (n=3)) | Palmar-plantar erythrodysesthesia syndrome (800 mg two times per day (n=3)) | Tumor pain (800 mg two times per day (n=3)) | Vomiting (800 mg two times per day (n=3))
grade 2 ascites: serious TEAE (one patient, 600 mg two times per day cohort, unrelated to treatment)
2 (13.3) n (%): Abdominal distension (Total (N=15)) | Abdominal pain (Total (N=15)) | Alanine aminotransferase increased (Total (N=15)) | Amylase increased (Total (N=15)) | Anemia of malignant disease (Total (N=15)) | Aspartate aminotransferase increased (Total (N=15)) | Blood alkaline phosphatase increased (Total (N=15)) | Dehydration (Total (N=15)) | Dyspepsia (Total (N=15)) | Dysphagia (Total (N=15)) | Fever (Total (N=15)) | Gamma-glutamyl transferase increased (Total (N=15)) | Hypercalcemia (Total (N=15)) | Lymphocyte count decreased (Total (N=15)) | Maculopapular rash (Total (N=15)) | Palmar-plantar erythrodysesthesia syndrome (Total (N=15)) | Platelet count decreased (Total (N=15)) | Tumor pain (Total (N=15))
33.3%: TEAE fatigue (all patients (N=15))
3.1%–62.2: probability of a DLT, 95% credible interval (800 mg)
3 (20.0) n (%): Any SAE (Total (N=15)) | Blood creatine phosphokinase increased (Total (N=15)) | Blood creatinine increased (Total (N=15)) | Cough (Total (N=15)) | Decreased appetite (Total (N=15)) | Diarrhea (Total (N=15)) | Lipase increased (Total (N=15))
4 (26.7) n (%): Nausea (Total (N=15)) | Vomiting (Total (N=15))
no DLTs were observed: DLT (600 mg two times per day (n=3))
grade 3 disease progression: serious TEAE (one patient, 400 mg two times per day cohort, unrelated to treatment)
no MTD was defined: MTD (doses up to 800 mg two times per day)
3 (100) n (%): Any AE (100 mg two times per day (n=3)) | Any AE (200 mg two times per day (n=3)) | Any AE (400 mg two times per day (n=3)) | Any AE (600 mg two times per day (n=3)) | Any AE (800 mg two times per day (n=3))
grade 2 QT prolongation: QT prolongation resulting in dose reduction (not a DLT) [1]
Two patients: dose reductions due to AEs (one grade 3 diarrhea and one grade 3 rash after the DLT period) (600 mg two times per day)
not established: RP2D (in vivo)
5 (33.3) n (%): Fatigue (Total (N=15))
0 n (%): Any SAE (100 mg two times per day (n=3)) | Any SAE (200 mg two times per day (n=3))
≤ 6 h: time to resolution of the DLT after treatment withdrawal (800 mg two times per day, grade 3 allergic dermatitis with fever and hypotension)
13.3%: patients who discontinued M4112 treatment due to TEAEs (two of 15 patients)
26.7%: TEAE nausea (all patients (N=15)) | TEAE vomiting (all patients (N=15))
1 (33.3) n (%): Cough (100 mg two times per day (n=3)) | Decreased appetite (100 mg two times per day (n=3)) | Dysphagia (100 mg two times per day (n=3)) | Maculopapular rash (100 mg two times per day (n=3)) | Nausea (100 mg two times per day (n=3)) | Palmar-plantar erythrodysesthesia syndrome (100 mg two times per day (n=3)) | Blood creatine phosphokinase increased (200 mg two times per day (n=3)) | Cough (200 mg two times per day (n=3)) | Dehydration (200 mg two times per day (n=3)) | Diarrhea (200 mg two times per day (n=3)) | Fever (200 mg two times per day (n=3)) | Hypercalcemia (200 mg two times per day (n=3)) | Lipase increased (200 mg two times per day (n=3)) | Lymphocyte count decreased (200 mg two times per day (n=3)) | Nausea (200 mg two times per day (n=3)) | Platelet count decreased (200 mg two times per day (n=3)) | Vomiting (200 mg two times per day (n=3)) | Abdominal distension (400 mg two times per day (n=3)) | Abdominal pain (400 mg two times per day (n=3)) | Alanine aminotransferase increased (400 mg two times per day (n=3)) | Amylase increased (400 mg two times per day (n=3)) | Anemia of malignant disease (400 mg two times per day (n=3)) | Any SAE (400 mg two times per day (n=3)) | Blood creatine phosphokinase increased (400 mg two times per day (n=3)) | Blood creatinine increased (400 mg two times per day (n=3)) | Cough (400 mg two times per day (n=3)) | Decreased appetite (400 mg two times per day (n=3)) | Dysphagia (400 mg two times per day (n=3)) | Fatigue (400 mg two times per day (n=3)) | Hypercalcemia (400 mg two times per day (n=3)) | Maculopapular rash (400 mg two times per day (n=3)) | Palmar-plantar erythrodysesthesia syndrome (400 mg two times per day (n=3)) | Tumor pain (400 mg two times per day (n=3)) | Abdominal distension (600 mg two times per day (n=3)) | Abdominal pain (600 mg two times per day (n=3)) | Amylase increased (600 mg two times per day (n=3)) | Anemia of malignant disease (600 mg two times per day (n=3)) | Any SAE (600 mg two times per day (n=3)) | Blood alkaline phosphatase increased (600 mg two times per day (n=3)) | Blood creatinine increased (600 mg two times per day (n=3)) | Dehydration (600 mg two times per day (n=3)) | Fatigue (600 mg two times per day (n=3)) | Gamma-glutamyl transferase increased (600 mg two times per day (n=3)) | Nausea (600 mg two times per day (n=3)) | Tumor pain (600 mg two times per day (n=3)) | Vomiting (600 mg two times per day (n=3)) | Alanine aminotransferase increased (800 mg two times per day (n=3)) | Any SAE (800 mg two times per day (n=3)) | Blood alkaline phosphatase increased (800 mg two times per day (n=3)) | Blood creatine phosphokinase increased (800 mg two times per day (n=3)) | Blood creatinine increased (800 mg two times per day (n=3)) | Decreased appetite (800 mg two times per day (n=3)) | Fatigue (800 mg two times per day (n=3)) | Fever (800 mg two times per day (n=3)) | Gamma-glutamyl transferase increased (800 mg two times per day (n=3)) | Lymphocyte count decreased (800 mg two times per day (n=3)) | Nausea (800 mg two times per day (n=3)) | Platelet count decreased (800 mg two times per day (n=3))
15 (100) n (%): Any AE (Total (N=15))
no deaths reported: deaths during the dose-escalation phase (all doses)

— paper PMC7449315 (Journal for Immunotherapy of Cancer, 2020)
